Assay: Toxicity liver stage against HepG2, at 10uM
Assay type: cell-based
Set-up: test concentration 10 uM, cell line HepG2-A16-CD81EGFP
Conditions: human, HepG2-A16-CD81EGFP cells; read-out: INHIBITION
In short: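 Uninfected HepG2-A16-CD81EGFP cells, 3 × 10^3 per well, 1536-well, plated on prespotted compound at 10 μM final, parasite-free screening media added to match infected plates; puromycin 10 μM positive, DMSO 0.5% negative; run in parallel with 48 h PbLuc assay at 37 °C, 5% CO2; viability by CellTiter-Glo luminescence, normalized to controls.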

CC(C)C[C@H](N)c1nnc(SCC(=O)Nc2ccc(Br)cc2)o1
cytotoxicity at 10 µM: -4.99%

COc1ccc(-c2noc([C@@H]3C[C@@H](O)CN3C3CCOCC3)n2)cc1
cytotoxicity at 10 µM: -1.7%

CC(=O)N1CCC(N2CCOC[C@H]2c2nc(-c3cccnc3)c[nH]2)CC1
cytotoxicity at 10 µM: 1.35%

CCOC(=O)N1CCN(C(=O)CCn2cccc2)CC1
cytotoxicity at 10 µM: 5.62%

CCNC(=O)N1CCC(OC)c2ccccc2N(CC(=O)NC)C(=O)C1 (stereo not given)
cytotoxicity at 10 µM: 5.5%

CCc1c(C)sc2nc3n(CCN4CCCCC4)nc(SC)n3c(=O)c12
cytotoxicity at 10 µM: 2.68%

COc1ccc2nnc(CCCC(=O)NCc3ccccc3OC)n2n1
cytotoxicity at 10 µM: -5.95%

COc1ccc2c(c1)c(C(=O)Nc1nnn[nH]1)cn2C
cytotoxicity at 10 µM: -1.33%

O=C(NCc1cccs1)C1CCN(c2cc(-n3ccnc3)ncn2)CC1
cytotoxicity at 10 µM: -3.27%

O=c1ccc(-n2ccnc2)nn1CCNS(=O)(=O)c1ccccc1Cl
cytotoxicity at 10 µM: -0.947%

O=C(c1ccc2[nH]cnc2c1)N1CCC(Oc2ccccn2)CC1
cytotoxicity at 10 µM: 1.59%

CC(=O)N1CCN(c2cc(N(C)C)cnn2)CC1
cytotoxicity at 10 µM: 1.37%

Cc1ccc(NCc2cnc3n2CCN(c2ncccn2)CC3)nn1
cytotoxicity at 10 µM: 7.31%

O=C(Cn1cc(C(=O)O)ccc1=O)NCc1ccc(F)cc1Cl
cytotoxicity at 10 µM: -0.581%

CCN1CC2(CC1=O)CN(C(C)=O)CCN(C(=O)c1ccco1)C2 (stereo not given)
cytotoxicity at 10 µM: -8.92%

CC(C)NC(=O)c1ccn(COc2c(Cl)cccc2Cl)n1
cytotoxicity at 10 µM: 7.44%

Cc1cccc2c1ccn2CC(=O)O
cytotoxicity at 10 µM: 9.49%

Cc1cccc(C(=O)Nc2c(C(=O)N(C)C)nn(C)c2C)c1
cytotoxicity at 10 µM: 7.58%

Cc1ccc(C(=O)Nc2c(C(=O)N(C)C)nn(C)c2C)cc1C
cytotoxicity at 10 µM: 11.8%

Cc1ccc(C2(C(=O)NCCCn3cccn3)CCOCC2)cc1
cytotoxicity at 10 µM: 9.73%

COc1cc(CCC(=O)N2CCC(c3cc4ncc(C)nc4[nH]3)C2)on1 (stereo not given)
cytotoxicity at 10 µM: 1.92%

Cc1cc(C)nc(N2CCCC2c2[nH]ncc2C(=O)N(C)C)n1 (stereo not given)
cytotoxicity at 10 µM: -1.51%

Cc1noc(-c2c[nH]nc2C2CCCN2C(=O)c2ccccc2)c1C (stereo not given)
cytotoxicity at 10 µM: -8.77%

Cc1cncc(C2CCCN2CC(N)=O)n1 (stereo not given)
cytotoxicity at 10 µM: -5.3%

CC(=O)N1CCC(C)(c2cc[nH]n2)CC1
cytotoxicity at 10 µM: -4.07%

CCCN1C[C@H](NC(=O)c2cc(C)no2)[C@@H](c2ccc(OC)cc2)C1
cytotoxicity at 10 µM: -27.3%

Cc1c(C(=O)N2CCC(O)(CN(C)C)C2)c2ccccc2n1C (stereo not given)
cytotoxicity at 10 µM: 3.49%

CCn1cc(CN2C[C@@H]3CCCN3C[C@H]2CCSC)cn1
cytotoxicity at 10 µM: -25.4%

OC1(Cn2ccc3ncccc32)CCN(Cc2cccnc2)CC1
cytotoxicity at 10 µM: 5.72%

COCCC(=O)N1CCCC1c1nc(O)cc(-c2ccccn2)n1 (stereo not given)
cytotoxicity at 10 µM: -5.86%

Cc1csc2c(=O)n3c(nc12)CCN(C(=O)c1ccccn1)CC3
cytotoxicity at 10 µM: -10.2%

O=C(Nc1ccc(-c2csnn2)cc1)N1CCC(N2CCCC2)C1 (stereo not given)
cytotoxicity at 10 µM: -8.79%

CC(C(=O)NCCc1ccc2c(c1)OCCO2)n1cncn1 (stereo not given)
cytotoxicity at 10 µM: 6.89%

CC(C)CN1CCC(NC(=O)N(C)Cc2csc3ccccc23)CC1
cytotoxicity at 10 µM: -52.9%

COCCOc1ncccc1C(=O)N(C)c1ccc(OC)nc1
cytotoxicity at 10 µM: -44.4%

Cc1cc(C)n(CC(C)CNC(=O)NCc2csc(C)n2)n1 (stereo not given)
cytotoxicity at 10 µM: 11%

CN(Cc1nc(C2CC2)no1)C1CCS(=O)(=O)C1 (stereo not given)
cytotoxicity at 10 µM: 13.2%

CC1CCCN(C(=O)c2occc2COc2cccc(C#N)c2)C1 (stereo not given)
cytotoxicity at 10 µM: 4.57%

Cc1cc(CN2CCN(CC(=O)NC3(C#N)CCCCC3)CC2)on1
cytotoxicity at 10 µM: 5.83%

Cc1cc(CNC(=O)N2CCN(C(C)c3cccnc3)CC2)c(C)o1 (stereo not given)
cytotoxicity at 10 µM: -8.54%

CCNC(=O)CCS(=O)(=O)Cc1ccn(-c2cccc(F)c2)n1
cytotoxicity at 10 µM: 11.1%

Cc1nccn1C1CCCN(C(=O)CCc2nc(C(C)C)no2)C1 (stereo not given)
cytotoxicity at 10 µM: -6.27%

CCn1cc(C(=O)NCC(OC)c2cccc(Cl)c2)cn1 (stereo not given)
cytotoxicity at 10 µM: -8.87%

CC(NCc1cc2cc(F)ccc2o1)c1nnc2n1CCCC2 (stereo not given)
cytotoxicity at 10 µM: -7.93%

CC(C)NC(=O)CCN1CCCC1c1cccc2c1OCCO2 (stereo not given)
cytotoxicity at 10 µM: 0.354%

Cc1noc(C)c1CN1CCN(C(=O)CCn2cncn2)CC1
cytotoxicity at 10 µM: 0.975%

CC(NC(=O)C1=NN(C)C(=O)CC1)c1ccccc1Cl (stereo not given)
cytotoxicity at 10 µM: 0.665%

CCc1ncc2c(n1)CN(Cc1cc(C)on1)CC2
cytotoxicity at 10 µM: -16.7%

CC(CN1CCCC1=O)NC(=O)c1cc(=O)[nH]c2ccc(Cl)cc12 (stereo not given)
cytotoxicity at 10 µM: -7.14%

COCCNc1ccccc1CNC(=O)C1CCCOC1 (stereo not given)
cytotoxicity at 10 µM: -8.3%

Cc1nc(CN2CCCC(N(C)c3ccc(C#N)cn3)C2)no1 (stereo not given)
cytotoxicity at 10 µM: -6.76%

Cc1cc(NC(=O)N2CCCC2C(C)(C)O)c2ncccc2c1 (stereo not given)
cytotoxicity at 10 µM: 6.87%

CN(Cc1cccs1)S(=O)(=O)c1ccc(C(F)(F)F)nc1
cytotoxicity at 10 µM: -5.68%

CC1CCCN(c2ccccc2OCC(=O)N2CCOCC2)C1 (stereo not given)
cytotoxicity at 10 µM: -22.3%

Clc1ccc(CN2CCCC(Cn3cncn3)C2)c2ncccc12 (stereo not given)
cytotoxicity at 10 µM: -13.7%

Cc1cccc(-n2cc(C(=O)N3CCn4c(C)nnc4C3)nn2)c1
cytotoxicity at 10 µM: -10.1%

CC[C@H](C)[C@H](N)C(=O)N1CC(=O)c2sc(NC3CCCCC3)nc2C1
cytotoxicity at 10 µM: -13.7%

Fc1ccc(-c2n[nH]cc2-c2ccnc(NCCN3CCCC3)n2)cc1
cytotoxicity at 10 µM: 9.05%

O=C1CC(C(=O)N2CCc3sccc3C2)CN1Cc1cccnc1 (stereo not given)
cytotoxicity at 10 µM: -1.18%

CN(C)CCN1CC2(CCC1=O)CCN(C(=O)c1ccn(C)n1)CC2
cytotoxicity at 10 µM: -11%

Cc1nn(C)c2nc(N(CCN(C)C)CC3CCCO3)sc12 (stereo not given)
cytotoxicity at 10 µM: -4.62%

COc1ccc2c(C)nc(N3CCN([C@H]4CCCC[C@@H]4O)CC3)nc2c1
cytotoxicity at 10 µM: 7.24%

COc1ccc(N2CCN(C(=O)[C@@H]3C[C@@H](O)CN3)CC2(C)C)cc1
cytotoxicity at 10 µM: 4.95%

Cn1ccnc1C1CCN(S(=O)(=O)c2ccc3c(c2)OCCO3)CC1
cytotoxicity at 10 µM: -13.5%

CN(Cc1ccc(-n2cccn2)cc1)C(=O)CCC(F)(F)F
cytotoxicity at 10 µM: -3.67%

Cc1cccc(C)c1OC1CN(Cc2cnc(-c3ccco3)nc2)C1
cytotoxicity at 10 µM: 6.17%

CC(C)c1cc(C2CCN(C(=O)Cn3cnnn3)CC2)[nH]n1
cytotoxicity at 10 µM: 8.04%

O=C(CCc1nc(Cl)n[nH]1)NC1CCCN(C2Cc3ccccc3C2)C1 (stereo not given)
cytotoxicity at 10 µM: -18.9%

O=C(CCC1CCCN(C(=O)CCN2CCCCO2)C1)N1CCCC1 (stereo not given)
cytotoxicity at 10 µM: 2.11%

CCCc1nc(C(=O)N2C[C@H](CO)C[C@H](CN3CCOCC3)C2)cs1
cytotoxicity at 10 µM: 3.79%

Cc1nc(CN(CCc2ccccc2)C2CCN(C)CC2)no1
cytotoxicity at 10 µM: -4%

COc1ccc(CC2CN(C3CCSCC3)CCO2)cc1 (stereo not given)
cytotoxicity at 10 µM: 4.49%

CCOCC1(CNCc2cc(O)c3cc(C)ccc3n2)CC1
cytotoxicity at 10 µM: -9.19%

CN(C)C(C(=O)NCC1(C)COC1)c1cccc(F)c1 (stereo not given)
cytotoxicity at 10 µM: -6.41%

c1ccc(OCCN2CCN(c3ncnc4[nH]ccc34)CC2)cc1
cytotoxicity at 10 µM: 8.64%

CCC(C(=O)NCc1noc(Cc2cccs2)n1)n1cccn1 (stereo not given)
cytotoxicity at 10 µM: -1.91%

COc1ccc(CN2C[C@@H](CN(C)C)[C@@H](CO)C2)c(Cl)c1OC
cytotoxicity at 10 µM: -8.44%

COc1ccc(C)cc1S(=O)(=O)N[C@H]1CN(C(C)=O)C[C@@H]1C1CC1
cytotoxicity at 10 µM: -3.64%

Cc1cnn(CCCNC(=O)CCC2CCCCN2C)c1 (stereo not given)
cytotoxicity at 10 µM: -7.32%

Cc1cnn(C(C)C2CC2)c1NC(=O)c1ccncc1 (stereo not given)
cytotoxicity at 10 µM: -8.48%

Cn1cc(C(=O)NC(Cn2cccn2)C(C)(C)C)cn1 (stereo not given)
cytotoxicity at 10 µM: -6.36%

Cn1nnnc1SCC1COc2ccccc2O1 (stereo not given)
cytotoxicity at 10 µM: -1.94%

CC(=O)N1CCCN(C(=O)NCCOc2ccc3c(c2)CCC3)CC1
cytotoxicity at 10 µM: -1.84%

COc1c(CNC(c2ccccc2)c2ccc(F)cc2)c(C)nn1C (stereo not given)
cytotoxicity at 10 µM: -5.16%

CC(C)c1nccn1C1CCCN(C(=O)c2cc(C(N)=O)cs2)C1 (stereo not given)
cytotoxicity at 10 µM: -2.61%

Cc1cnn(CC2CCCN2C(=O)c2csc(C(C)C)n2)c1 (stereo not given)
cytotoxicity at 10 µM: 4.89%

O=C(COc1ccc2c(c1)CCC2)N1CCCC(n2cccn2)C1 (stereo not given)
cytotoxicity at 10 µM: -2.58%

Cc1ccccc1NS(=O)(=O)c1cc2c(c(C(=O)O)c1)OCCO2
cytotoxicity at 10 µM: -11.7%

Cc1cc(C)n(CC2CCCN2C(=O)c2c[nH]c3ncccc23)n1 (stereo not given)
cytotoxicity at 10 µM: -0.808%

COc1cccc2cc(CNCc3ccnc(N4CCOCC4)c3)oc12
cytotoxicity at 10 µM: -8.55%

Cc1nn(C)c(Cl)c1C1CCCN1C(=O)c1ccc2nncn2c1 (stereo not given)
cytotoxicity at 10 µM: -10.2%

Cc1occc1CNC(=O)N(CCCO)C1CCc2ccccc21 (stereo not given)
cytotoxicity at 10 µM: -0.842%

Cc1occc1C(=O)NCc1ccc(N2CCCC(C(N)=O)C2)cc1 (stereo not given)
cytotoxicity at 10 µM: 1.49%

O=C(Cc1csc(-c2ccco2)n1)N1CCN(CCO)CC1
cytotoxicity at 10 µM: -0.337%

Cc1oc(C)c(C(=O)NCc2cccc(NC(=O)CN(C)C)c2)c1C
cytotoxicity at 10 µM: -6.54%

Cc1ccc(N2CCCC(NCc3ccc(C)o3)C2)nn1 (stereo not given)
cytotoxicity at 10 µM: 0.0722%

CC(=O)N(Cc1ncc(C)o1)C1CCN(Cc2noc(C)n2)C1 (stereo not given)
cytotoxicity at 10 µM: 0%

Cc1ncc(C(=O)N2CCOC(C(=O)N3CCCCCC3)C2)c(C)n1 (stereo not given)
cytotoxicity at 10 µM: 3.67%

Fc1ccc(OCCCNC2=NCCCN2)cc1
cytotoxicity at 10 µM: -7.91%

COc1cc(CN2CCn3c(CO)nnc3C2)ccc1OC(C)C
cytotoxicity at 10 µM: -25.4%

Cc1cc(C)c(N(CC(O)CNCc2ccccc2)S(C)(=O)=O)c(C)c1 (stereo not given)
cytotoxicity at 10 µM: -12.7%

O=C(N1CCCC1)N1CCO[C@H]2[C@@H](Oc3ccccn3)CC[C@@H]21
cytotoxicity at 10 µM: 8.95%

Cc1ccc(CN2CC3(CCN(C(=O)c4cscn4)C3)C2)s1
cytotoxicity at 10 µM: -10.3%

Cc1ccc(CN2CCC(F)(F)C3(CCN(c4cnccn4)C3)C2)o1 (stereo not given)
cytotoxicity at 10 µM: -3.71%

O=C([C@@H]1COC[C@H]2CN(C3CCCC3)C[C@H]21)N1CCCO1
cytotoxicity at 10 µM: -0.262%

O=C1NC2(CCN(Cc3ccc(F)cc3)CC2)CC1c1ccncc1 (stereo not given)
cytotoxicity at 10 µM: 3.16%

CCn1ncc2c1C(COCC1CC1)CN(S(=O)(=O)N(C)C)C2 (stereo not given)
cytotoxicity at 10 µM: -10.4%

CN(C)CC(=O)N1CCC2(CC1)COC(COc1ccccn1)C2 (stereo not given)
cytotoxicity at 10 µM: -3.14%

O=C(C1CCOCC1)N1C[C@@H]2CC[C@H]1CN(Cc1ccncc1)C2
cytotoxicity at 10 µM: -11%

Cn1ncc2c(N[C@@H]3C[C@H]4CC[C@@H]3C4)nc(-c3ccncc3)nc21
cytotoxicity at 10 µM: 5.89%
